In ChEMBL document CHEMBL1129738, “3-Aryl-1,2-diacetamidopropane derivatives as novel and potent NK-1 receptor antagonists” (J Med Chem, 1996):

Key:
Substance-P receptor [1] = target: Substance-P receptor (Homo sapiens, UniProt P25103); assay: Inhibitory activity against Tachykinin receptor 1 in human IM-9 cells using [125I]-labeled Boltan-Hunter substance P as radioligand; type: cell-based
U-373 MG (Homo sapiens) = assay: In vitro inhibitory activity against P induced IL-6 secretion in U-373 MG Astrocytoma cells
Substance-K receptor = target: T1, Substance-K receptor (Oryctolagus cuniculus, UniProt P79218); assay: Inhibition of neurokinin A induced contraction of rabbit pulmonary artery (RPA) tissue expressing Tachykinin receptor 2; type: functional, tissue-based; conditions: read-out: pA2 (converted)
T1 sequence (P79218 whole entry): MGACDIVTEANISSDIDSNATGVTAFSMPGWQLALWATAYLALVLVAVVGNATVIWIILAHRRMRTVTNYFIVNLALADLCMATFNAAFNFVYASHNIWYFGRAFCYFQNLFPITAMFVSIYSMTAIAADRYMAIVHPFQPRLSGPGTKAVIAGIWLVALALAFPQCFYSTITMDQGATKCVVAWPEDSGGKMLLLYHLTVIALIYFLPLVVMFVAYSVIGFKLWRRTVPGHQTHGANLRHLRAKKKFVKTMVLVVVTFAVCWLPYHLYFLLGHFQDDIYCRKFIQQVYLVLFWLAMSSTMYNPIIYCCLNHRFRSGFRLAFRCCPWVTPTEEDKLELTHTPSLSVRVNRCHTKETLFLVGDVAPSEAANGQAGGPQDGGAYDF

Neuromedin-K receptor = target: T2, Neuromedin-K receptor (Rattus norvegicus, UniProt P16177); assay: Inhibition of neurokinin B induced contraction of rat portal vein (RPV) tissue expressing Tachykinin receptor 3; type: functional; conditions: read-out: pA2 (converted)
T2 sequence (P16177 whole entry): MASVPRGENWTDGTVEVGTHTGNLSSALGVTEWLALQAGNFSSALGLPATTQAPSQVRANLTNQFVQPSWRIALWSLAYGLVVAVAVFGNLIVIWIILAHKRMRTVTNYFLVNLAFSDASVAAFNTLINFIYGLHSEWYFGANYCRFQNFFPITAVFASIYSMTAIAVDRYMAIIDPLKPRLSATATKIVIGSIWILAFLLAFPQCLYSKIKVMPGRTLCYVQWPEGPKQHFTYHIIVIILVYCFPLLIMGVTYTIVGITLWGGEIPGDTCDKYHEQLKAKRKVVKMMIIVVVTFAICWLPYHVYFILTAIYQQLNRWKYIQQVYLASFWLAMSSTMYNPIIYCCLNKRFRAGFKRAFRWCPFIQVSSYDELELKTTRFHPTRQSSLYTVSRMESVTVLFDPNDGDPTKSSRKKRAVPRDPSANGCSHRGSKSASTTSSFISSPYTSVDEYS

U11 MG = assay: In vitro inhibitory activity against P induced phosphatidyl inositol turnover in UC-11 MG Astrocytoma cells; type: functional, cell-based, Homo sapiens
In short: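 Human UC-11 MG astrocytoma cells; inhibition of substance P-induced phosphatidylinositol turnover; Ki in nM; mean of two determinations.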

Substance-P receptor [2] = target: Substance-P receptor (Cavia porcellus, UniProt P30547); assay: Inhibitory activity against Tachykinin receptor 1 in guinea pig brain using [125I]-labeled Boltan-Hunter substance P as radioligand
Substance-P receptor [3] = target: Substance-P receptor (Rattus norvegicus, UniProt P14600); assay: Inhibitory activity against Tachykinin receptor 1 in rat brain using [125I]-labeled Boltan-Hunter substance P as radioligand; type: tissue-based
Substance-P receptor [4] = target: Substance-P receptor (Mus musculus, UniProt P30548); assay: Inhibitory activity against Tachykinin receptor 1 in mouse brain using [125I]-labeled Boltan-Hunter substance P as radioligand; type: tissue-based
Sequence of Substance-P receptor (Mus musculus, UniProt P30548) (P30548 whole entry): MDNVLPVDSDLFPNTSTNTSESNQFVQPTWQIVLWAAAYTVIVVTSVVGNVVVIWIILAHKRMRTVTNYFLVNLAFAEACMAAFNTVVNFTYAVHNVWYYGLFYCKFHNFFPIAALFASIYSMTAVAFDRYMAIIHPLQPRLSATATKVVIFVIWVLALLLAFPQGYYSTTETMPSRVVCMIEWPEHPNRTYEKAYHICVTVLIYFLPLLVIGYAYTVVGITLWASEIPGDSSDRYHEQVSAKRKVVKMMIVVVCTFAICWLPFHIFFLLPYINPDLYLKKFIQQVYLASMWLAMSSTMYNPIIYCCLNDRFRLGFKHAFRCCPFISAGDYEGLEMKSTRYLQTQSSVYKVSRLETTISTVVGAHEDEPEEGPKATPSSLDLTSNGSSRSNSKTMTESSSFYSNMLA

Sequence of Substance-P receptor (Homo sapiens, UniProt P25103) (P25103 whole entry): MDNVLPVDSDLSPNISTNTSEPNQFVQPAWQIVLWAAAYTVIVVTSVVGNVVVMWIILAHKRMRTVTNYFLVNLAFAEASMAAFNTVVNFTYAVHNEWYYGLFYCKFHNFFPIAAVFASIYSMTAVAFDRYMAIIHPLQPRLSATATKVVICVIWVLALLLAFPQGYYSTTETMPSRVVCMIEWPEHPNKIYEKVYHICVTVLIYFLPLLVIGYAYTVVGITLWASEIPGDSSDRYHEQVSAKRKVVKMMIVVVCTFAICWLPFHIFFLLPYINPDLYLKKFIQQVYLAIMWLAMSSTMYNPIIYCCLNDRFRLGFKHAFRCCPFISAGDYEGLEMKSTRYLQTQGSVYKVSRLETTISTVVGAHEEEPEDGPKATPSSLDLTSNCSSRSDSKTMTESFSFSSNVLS
Sequence of Substance-P receptor (Rattus norvegicus, UniProt P14600) (P14600 whole entry): as the sequence (P30548 whole entry) above, with V7M, T15I, I266V, D367E counted along it
Sequence of Substance-P receptor (Cavia porcellus, UniProt P30547) (P30547 whole entry): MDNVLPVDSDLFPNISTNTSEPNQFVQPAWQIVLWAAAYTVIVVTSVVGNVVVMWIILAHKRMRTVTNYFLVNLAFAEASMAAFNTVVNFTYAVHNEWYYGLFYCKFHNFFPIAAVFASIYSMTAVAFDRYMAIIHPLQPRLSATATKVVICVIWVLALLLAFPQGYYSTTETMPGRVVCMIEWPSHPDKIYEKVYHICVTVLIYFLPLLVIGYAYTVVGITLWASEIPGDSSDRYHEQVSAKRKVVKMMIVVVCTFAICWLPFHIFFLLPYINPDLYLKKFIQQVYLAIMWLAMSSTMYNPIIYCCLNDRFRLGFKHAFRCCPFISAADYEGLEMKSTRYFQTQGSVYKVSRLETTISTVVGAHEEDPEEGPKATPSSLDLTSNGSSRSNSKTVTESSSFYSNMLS

| SMILES | IC50 (Substance-P receptor [1]) | also measured |
| --- | --- | --- |
| CC(=O)N(Cc1ccccc1Cl)C[C@H](Cc1c[nH]c2ccccc12)NC(=O)CN1CCC(N2CCCCC2)CC1 | 159 nM |  |
| COc1ccccc1CN(CC(Cc1ccc2ccccc2c1)NC(=O)CN1CCN(c2ccccc2)CC1)C(C)=O (centres undefined) | 11 nM |  |
| COc1ccccc1CN(CC(Cc1c[nH]c2ccccc12)NC(=O)CN1CCOCC1)C(C)=O (centres undefined) | 27 nM |  |
| COc1ccccc1CN(CC(Cc1c[nH]c2ccccc12)NC(=O)CN1CCN(C2CCCCC2)CC1)C(C)=O (centres undefined) | 0.34 nM |  |
| COc1ccccc1CN(C=O)CC(Cc1c[nH]c2ccccc12)NC(=O)CN1CCN(c2ccccc2)CC1 (centres undefined) | 0.8 nM |  |
| COC(=O)CC(=O)N(Cc1ccccc1OC)CC(Cc1c[nH]c2ccccc12)NC(=O)CN1CCN(c2ccccc2)CC1 (centres undefined) | 1.28 nM |  |
| COc1ccccc1CN(CC(Cc1c[nH]c2ccccc12)NC(=O)CN1CCCCC1)C(C)=O (centres undefined) | 33 nM |  |
| COc1ccccc1CNCC(Cc1c[nH]c2ccccc12)NC(=O)CN1CCN(c2ccccc2)CC1 (centres undefined) | 51 nM |  |
| COc1ccccc1CN[C@H]1C2CCN(CC2)[C@H]1C(c1ccccc1)c1ccccc1 [CP-96345] |  | Ki (U-373 MG (Homo sapiens)): 4 nM; Kb (Substance-K receptor): 50100 nM; Kb (Neuromedin-K receptor): 2510 nM; Ki (U11 MG): 5.2 nM |
| CC(=O)N(CCc1ccccc1)CC(Cc1c[nH]c2ccccc12)NC(=O)CN1CCN(c2ccccc2)CC1 (centres undefined) | 126 nM |  |
| COc1ccccc1CN(CC(Cc1c[nH]c2ccccc12)NC(=O)CN1CCN(Cc2ccccc2)CC1)C(C)=O (centres undefined) | 0.98 nM | IC50 (Substance-P receptor [2]): 0.88 nM; IC50 (Substance-P receptor [3]): 16 nM |
| COc1ccccc1CN(CC(Cc1c[nH]c2ccccc12)NC(=O)CN1CC=C(c2ccccc2)CC1)C(C)=O (centres undefined) | 3.1 nM |  |
| CC(=O)N(C)CC(Cc1c[nH]c2ccccc12)NC(=O)CN1CCN(c2ccccc2)CC1 (centres undefined) | > 5000 nM |  |
| COc1ccccc1CN(CC(NC(=O)CN1CCN(c2ccccc2)CC1)C(C)C)C(C)=O (centres undefined) | > 5000 nM |  |
| CSc1ccccc1CN(CC(Cc1c[nH]c2ccccc12)NC(=O)CN1CCN(c2ccccc2)CC1)C(C)=O (centres undefined) | 7.2 nM |  |
| COc1ccccc1CN(C[C@@H](Cc1c[nH]c2ccccc12)NC(=O)CN1CCN(C2CCCCC2)CC1)C(C)=O | 0.18 nM | IC50 (Substance-P receptor [3]): 1.5 nM; IC50 (Substance-P receptor [4]): 1.3 nM |
| CC(=O)N(CC(Cc1c[nH]c2ccccc12)NC(=O)CN1CCN(c2ccccc2)CC1)c1ccccc1 (centres undefined) | > 5000 nM |  |
| COc1ccccc1CN(CC(NC(=O)CN1CCN(c2ccccc2)CC1)c1ccc(Cl)c(Cl)c1)C(C)=O (centres undefined) | 338 nM |  |
| COc1ccccc1CN(CCNC(=O)CN1CCN(c2ccccc2)CC1)C(C)=O | > 5000 nM |  |
| COc1ccccc1CC(=N)N1C[C@@H]2C(=O)CCC(c3ccccc3)(c3ccccc3)[C@@H]2C1 | 30 nM | IC50 (Substance-P receptor [2]): 32 nM; IC50 (Substance-P receptor [3]): 6.7 nM; IC50 (Substance-P receptor [4]): 8.7 nM |
| COc1ccccc1CN(C[C@H](Cc1c[nH]c2ccccc12)NC(=O)CN1CCN(C2CCCCC2)CC1)C(C)=O | 80.9 nM |  |
| CC(=O)N(Cc1ccccc1C(F)(F)F)CC(Cc1c[nH]c2ccccc12)NC(=O)CN1CCN(c2ccccc2)CC1 (centres undefined) | 3.2 nM |  |
| COc1ccccc1CN(CC(Cc1c[nH]c2ccccc12)NC(=O)CN1CCN(c2ccccc2)CC1)S(C)(=O)=O (centres undefined) | 4 nM |  |
| COc1ccc(CN(CC(Cc2c[nH]c3ccccc23)NC(=O)CN2CCN(c3ccccc3)CC2)C(C)=O)cc1 (centres undefined) | 2.5 nM | IC50 (Substance-P receptor [3]): 1100 nM |

| SMILES | IC50 (Substance-P receptor [1]) | also measured |
| --- | --- | --- |
| CCOC(=O)N(Cc1ccccc1OC)CC(Cc1c[nH]c2ccccc12)NC(=O)CN1CCN(c2ccccc2)CC1 (centres undefined) | 5.5 nM |  |
| COc1ccccc1CN(CC(Cc1c[nH]c2ccccc12)NC(=O)CN1CCC(N(C)C)CC1)C(C)=O (centres undefined) | 2.8 nM |  |
| CC(=O)N(CC1CCCCC1)CC(Cc1c[nH]c2ccccc12)NC(=O)CN1CCN(c2ccccc2)CC1 (centres undefined) | 21.9 nM |  |
| COc1ccccc1CN(C[C@@H](Cc1c[nH]c2ccccc12)NC(=O)CN1CCN(c2ccccc2)CC1)C(C)=O |  | Ki (U-373 MG (Homo sapiens)): 1.2 nM; Ki (U11 MG): 0.48 nM |
| COc1ccccc1CN(CC(Cc1cccc2ccccc12)NC(=O)CN1CCN(c2ccccc2)CC1)C(C)=O (centres undefined) | 2.73 nM |  |
| COc1ccccc1CN(C[C@H](Cc1c[nH]c2ccccc12)NC(=O)CN1CCC(N2CCCCC2)CC1)C(C)=O |  | Kb (Substance-K receptor): 20000 nM; Kb (Neuromedin-K receptor): 200 nM; Ki (U11 MG): 5600 nM |
| COc1ccccc1CN(C[C@@H](Cc1c[nH]c2ccccc12)NC(=O)CN1CCC(N2CCCCC2)CC1)C(C)=O [LANEPITANT] |  | Ki (U-373 MG (Homo sapiens)): 5.5 nM; Kb (Substance-K receptor): 20000 nM; Kb (Neuromedin-K receptor): 20000 nM; Ki (U11 MG): 1.3 nM |
| COc1ccccc1CN(CC(Cc1csc2ccccc12)NC(=O)CN1CCN(c2ccccc2)CC1)C(C)=O (centres undefined) | 1.18 nM |  |
| CC(=O)N(Cc1ccccc1[N+](=O)[O-])CC(Cc1c[nH]c2ccccc12)NC(=O)CN1CCN(c2ccccc2)CC1 (centres undefined) | 3 nM |  |
| COc1ccccc1CN(CC(Cc1c[nH]c2ccccc12)NC(=O)CN1CCN(c2ccccc2)CC1)C(=O)c1ccccc1 (centres undefined) | 2 nM |  |
| COc1ccccc1CN(CC(NC(=O)CN1CCN(c2ccccc2)CC1)c1ccccc1)C(C)=O (centres undefined) | 474 nM |  |
| CC(=O)N(Cc1ccccc1)CC(Cc1c[nH]c2ccccc12)NC(=O)CN1CCN(c2ccccc2)CC1 (centres undefined) | 2.2 nM |  |
| CC(=O)N(Cc1ccccc1Cl)CC(Cc1c[nH]c2ccccc12)NC(=O)CN1CCN(c2ccccc2)CC1 (centres undefined) | 1.9 nM |  |
| CCC(=O)N(Cc1ccccc1OC)CC(Cc1c[nH]c2ccccc12)NC(=O)CN1CCN(c2ccccc2)CC1 (centres undefined) | 0.81 nM |  |
| CC(=O)N(Cc1ccccc1C)CC(Cc1c[nH]c2ccccc12)NC(=O)CN1CCN(c2ccccc2)CC1 (centres undefined) | 3.2 nM |  |
| COc1ccccc1CN(CC(Cc1c[nH]c2ccccc12)NC(=O)CN1CCN(c2ccccc2)CC1)C(=O)CN(C)C (centres undefined) | 1.54 nM | IC50 (Substance-P receptor [3]): 480 nM; IC50 (Substance-P receptor [4]): 200 nM |
| COc1ccccc1CN(CC(CC1CNc2ccccc21)NC(=O)CN1CCN(c2ccccc2)CC1)C(C)=O (centres undefined) | 27.4 nM |  |
| COc1ccccc1CN(CC(Cc1c[nH]c2ccccc12)NC(=O)CN1CCN(C)CC1)C(C)=O (centres undefined) | 5.3 nM |  |
| COc1ccccc1CN(C[C@H](Cc1c[nH]c2ccccc12)NC(=O)CN1CCN(c2ccccc2)CC1)C(C)=O |  | Ki (U-373 MG (Homo sapiens)): 3500 nM; Kb (Substance-K receptor): 20000 nM; Ki (U11 MG): 630 nM |
| CCN(Cc1ccccc1OC)CC(Cc1c[nH]c2ccccc12)NC(=O)CN1CCN(c2ccccc2)CC1 (centres undefined) | 85 nM |  |
| COc1ccccc1CN(CC(Cc1c[nH]c2ccccc12)NC(=O)CN1CCC(c2ccccc2)CC1)C(C)=O (centres undefined) | 4.5 nM |  |
| CC(=O)N(Cc1ccccc1Cl)CC(Cc1c[nH]c2ccccc12)NC(=O)CN1CCC(N2CCCCC2)CC1 (centres undefined) | 0.18 nM |  |
| CCCCN(CC(Cc1c[nH]c2ccccc12)NC(=O)CN1CCN(c2ccccc2)CC1)C(C)=O (centres undefined) | 149 nM |  |
| CNC(=O)N(Cc1ccccc1OC)CC(Cc1c[nH]c2ccccc12)NC(=O)CN1CCN(c2ccccc2)CC1 (centres undefined) | 3 nM |  |
